Experimental data from publication PMC6589987 (Therapeutic Advances in Chronic Disease, 2019).
“Also recorded” adds a separate entry of the source. Where two headings read alike, the source gives them in different places.

Legend:
[1] = after subcutaneous injection; cited from earlier work
[2] = Plasma levodopa pharmacokinetics after inhaled; type: in vivo, human; settings: for AUC: inhaled or intranasal
Procedure, shortened: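 Eight Parkinson's patients, not in the off state, got single morning doses at least 7.5 h after their last home dose, fasting 60 min before to 60 min after. Oral doses were 100/25–250/62.5 mg with decarboxylase inhibitor, normalised to 100 mg. Plasma had glutathione added and was stored at −80°C, then assayed by LC-MS/MS (LOQ 1.0 nmol/l). Half-life came from Cmax and the last concentration.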

[3] = progressed, fluctuating patients; cited from earlier work
[4] = cited from earlier work
[5] = Delivered dose and fine particle dose from the Cyclops inhaler; type: physicochemical; settings: at 4 kPa; laser diffraction
Procedure, shortened: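 Residue left in the inhaler after each patient inhalation was measured by UV spectrophotometry. Delivered dose was calculated as blister dose minus inhaler residue. Fine particle dose (<5 µm) was measured by laser diffraction at 4 kPa.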

[6] = Airway tolerability: spirometry; type: in vivo, human
Procedure, shortened: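 Eight patients with Parkinson's disease (not off) inhaled dry-powder levodopa by mouth: 30 mg, then 60 mg (2 × 30 mg). At a third visit they took their regular oral levodopa/decarboxylase inhibitor. Visits were ≥7 days apart, in the morning, ≥7.5 h after the last home dose, with no food for 60 min either side. Spirometry (pneumotachograph, ATS/ERS) was done before and ±35 and 100 min after dosing. FEV1 drop >10% from baseline was deemed relevant. Cough and dyspnoea were queried each session (Borg scale).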

Structure (SMILES)	lag time to onset of effect [1]	AUC ([2]; human, plasma, 30 mg)	AUC ([2]; human, plasma, 60 mg)	half-life ([2]; human, plasma, po, mean elimination half-life time, oral administration of levodopa plus decarboxylase inhibitor)	elimination half-life ([2]; inhaled levodopa, both doses, range and mean)	time by which inhaled levodopa is absorbed faster in the blood plasma than oral ([2]; inhaled vs oral)	relative bioavailability of inhaled levodopa in comparison with oral levodopa ([2]; inhaled without carboxylase inhibitor vs oral with carboxylase inhibitor)	mean elimination half-life time ([2]; oral administration of levodopa plus decarboxylase inhibitor)	increase in levodopa effect compartment concentration giving maximum effect on finger tapping [3]	plasma levodopa concentration ([4]; 10 min after 100 mg oral levodopa in the fasted state)	absolute bioavailability ([4]; oral immediate-release levodopa combined with a decarboxylase inhibitor)	absolute bioavailability ([4]; oral immediate-release levodopa)	fine particle dose (<5 µm) [5]	change in lung-function parameters (FEV1, FVC, MEF50) ([6]; after inhalation of 30 mg or 60 mg levodopa, spirometry ±35 and 100 min after administration)	tolerability ([6]; after inhalation, 30 and 60 mg)	change in lung-function parameters (FEV1, FVC, MEF50) ([6]; after oral administration of levodopa)	patients experiencing cough or dyspnoea ([6]; during or after inhalation)
CN1CCc2cccc3c2[C@H]1Cc1ccc(O)c(O)c1-3 [apomorphine]	> 20 min	–	–	–	–	–	–	–	–	–	–	–	–	–	–	–	–
N[C@@H](Cc1ccc(O)c(O)c1)C(=O)O [levodopa, Levodopa]	–	9.69 ng·h/mL	9.58 ng·h/mL	1.13 ± 0.343 h	0.967 h	up to 85 min	53%	1.13 h	200 to 400 ng/mL	around 150 ng/ml	approximately 85%	40–60%	45 % of the delivered dose	No significant change; also recorded: none of the patients	well tolerated	No significant change	none of the patients
